How the values were obtained:
[1] = biological target: T1, Serine protease 1 (Bos taurus, UniProt P00760); assay: Inhibitory activity against bovine pancreatic trypsin
T1 sequence (P00760 whole entry): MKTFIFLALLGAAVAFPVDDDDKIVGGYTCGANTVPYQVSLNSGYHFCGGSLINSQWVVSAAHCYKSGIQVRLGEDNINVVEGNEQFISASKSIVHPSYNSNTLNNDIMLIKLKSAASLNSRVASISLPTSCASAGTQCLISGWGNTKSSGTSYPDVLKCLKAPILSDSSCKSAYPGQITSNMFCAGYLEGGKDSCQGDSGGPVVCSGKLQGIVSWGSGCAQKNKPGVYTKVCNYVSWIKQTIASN
Method in brief: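 Bovine trypsin at 1 nM final, with buffer 0.05 M Tris, 0.15 M NaCl, 0.1% PEG-8000, 0.02 M CaCl2, pH 7.5, room temperature. 30 min compound preincubation, then S-2765 at 250 μM final. 405 nm read continuously for 5 min. IC50 from initial rates; apparent Ki by Cheng-Prusoff, assuming competitive kinetics.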

[2] = biological target: T2, Prothrombin (Homo sapiens, UniProt P00734); assay: Inhibition of human thrombin
Method in brief: (§1)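 Preincubated with compound 30 min, then Pefachrome TH at 50 μM final. p-Nitroanilide release followed at 405 nm for 5 min. IC50 from initial velocities; apparent Ki via Cheng-Prusoff, assuming competitive inhibition.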

[3] = biological target: Coagulation factor X (Homo sapiens, UniProt P00742); assay: Compound was evaluated for the inhibition of human Coagulation factor Xa
[4] = biological target: Plasminogen (Homo sapiens, UniProt P00747); assay: Compound was evaluated for the inhibition of plasmin
Method in brief: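 Compound preincubated 30 min, then S-2366 at 300 μM final. Continuous 405 nm read over 5 min. Initial velocities gave IC50; apparent Ki from Cheng-Prusoff, assuming competitive mechanism.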

[5] = biological target: T3, Vitamin K-dependent protein C (Homo sapiens, UniProt P04070); assay: Compound was evaluated for the inhibition of activated protein C (aPC)
Method in brief: (§2)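 Human aPC, final enzyme 1 nM, in 0.05 M Tris, 0.15 M NaCl, 0.1% PEG-8000, 0.02 M CaCl2, pH 7.5. Compound preincubated with enzyme 30 min at room temperature. S-2366 at 500 μM final started the reaction. p-Nitroanilide release read continuously at 405 nm for 5 min, under 10% substrate consumed. IC50 from initial velocities; apparent Ki by Cheng-Prusoff, competitive mechanism assumed.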

[6] = biological target: Tissue-type plasminogen activator (Homo sapiens, UniProt P00750); assay: Compound was evaluated for the inhibition of Tissue type plasminogen activator (tissue plasminogen activator)
Method in brief: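 tPA, final enzyme 1 nM, in 0.05 M Tris, 0.15 M NaCl, 0.1% (w/v) BSA, pH 7.5. Preincubated 30 min with compound at room temperature, then Pefachrome-tPA at 500 μM final added. Release of p-nitroanilide monitored at 405 nm for 5 min. IC50 taken from initial rates; apparent Ki via Cheng-Prusoff, assuming competitive inhibition.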

[7] = biological target: T2, Prothrombin; assay: Compound was evaluated for the inhibition of thrombin.; method in brief: as §1
[8] = biological target: T3, Vitamin K-dependent protein C; assay: Compound was evaluated for the inhibition of Activated protein C (aPC); method in brief: as §2

Chain of Tissue-type plasminogen activator (P00750 whole entry): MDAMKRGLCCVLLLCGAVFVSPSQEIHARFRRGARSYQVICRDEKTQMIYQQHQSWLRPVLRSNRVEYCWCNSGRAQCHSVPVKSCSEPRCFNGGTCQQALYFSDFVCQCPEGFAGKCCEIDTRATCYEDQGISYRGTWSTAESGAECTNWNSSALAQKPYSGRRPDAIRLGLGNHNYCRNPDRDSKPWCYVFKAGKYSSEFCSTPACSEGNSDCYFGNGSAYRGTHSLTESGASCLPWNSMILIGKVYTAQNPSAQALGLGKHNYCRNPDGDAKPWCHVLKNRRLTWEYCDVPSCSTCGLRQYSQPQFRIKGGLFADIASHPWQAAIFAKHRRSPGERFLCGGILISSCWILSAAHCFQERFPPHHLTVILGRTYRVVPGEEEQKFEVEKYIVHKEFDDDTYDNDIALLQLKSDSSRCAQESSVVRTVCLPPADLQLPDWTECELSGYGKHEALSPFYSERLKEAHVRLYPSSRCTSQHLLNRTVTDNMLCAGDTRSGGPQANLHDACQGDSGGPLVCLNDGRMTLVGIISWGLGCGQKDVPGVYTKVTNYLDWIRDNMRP
Chain of Plasminogen (P00747 97-580 limits assumed): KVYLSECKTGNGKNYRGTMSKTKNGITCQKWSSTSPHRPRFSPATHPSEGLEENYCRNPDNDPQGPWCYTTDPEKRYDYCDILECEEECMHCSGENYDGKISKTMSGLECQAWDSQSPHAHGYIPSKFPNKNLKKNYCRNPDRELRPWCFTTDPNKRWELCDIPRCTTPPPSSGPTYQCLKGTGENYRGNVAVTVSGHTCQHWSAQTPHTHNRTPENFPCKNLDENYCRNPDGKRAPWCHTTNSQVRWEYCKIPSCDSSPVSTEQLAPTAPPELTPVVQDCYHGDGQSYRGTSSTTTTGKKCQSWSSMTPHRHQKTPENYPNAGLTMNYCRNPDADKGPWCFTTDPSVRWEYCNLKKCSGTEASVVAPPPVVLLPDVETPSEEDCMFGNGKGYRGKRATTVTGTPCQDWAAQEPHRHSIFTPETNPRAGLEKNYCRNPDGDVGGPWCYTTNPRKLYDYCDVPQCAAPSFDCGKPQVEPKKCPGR
Chain of Plasminogen (P00747 581-810 limits assumed): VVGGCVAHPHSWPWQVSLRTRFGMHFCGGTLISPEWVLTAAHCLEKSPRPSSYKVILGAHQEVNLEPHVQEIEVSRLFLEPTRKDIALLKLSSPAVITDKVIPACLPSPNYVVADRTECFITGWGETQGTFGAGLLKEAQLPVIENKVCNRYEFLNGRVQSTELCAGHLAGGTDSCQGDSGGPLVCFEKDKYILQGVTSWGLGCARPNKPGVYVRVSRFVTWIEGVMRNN
T3 sequence (P04070 43-197 limits assumed): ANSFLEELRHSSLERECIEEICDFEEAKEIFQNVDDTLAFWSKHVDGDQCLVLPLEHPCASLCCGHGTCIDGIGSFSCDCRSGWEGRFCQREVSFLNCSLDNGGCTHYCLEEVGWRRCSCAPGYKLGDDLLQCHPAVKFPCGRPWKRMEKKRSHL
T3 sequence (P04070 212-461 limits assumed): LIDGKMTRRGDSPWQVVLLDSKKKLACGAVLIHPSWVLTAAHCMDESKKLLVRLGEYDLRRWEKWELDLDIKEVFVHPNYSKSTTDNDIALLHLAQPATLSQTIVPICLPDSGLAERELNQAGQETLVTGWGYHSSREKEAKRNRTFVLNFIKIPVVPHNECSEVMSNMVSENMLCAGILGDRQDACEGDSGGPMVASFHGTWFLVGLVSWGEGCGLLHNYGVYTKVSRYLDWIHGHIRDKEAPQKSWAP
Chain of Coagulation factor X (P00742 41-179 limits assumed): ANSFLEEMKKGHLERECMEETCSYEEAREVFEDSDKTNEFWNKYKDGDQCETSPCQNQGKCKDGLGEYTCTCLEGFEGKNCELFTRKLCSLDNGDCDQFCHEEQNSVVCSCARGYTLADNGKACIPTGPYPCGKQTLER
Chain of Coagulation factor X (P00742 235-488 limits assumed): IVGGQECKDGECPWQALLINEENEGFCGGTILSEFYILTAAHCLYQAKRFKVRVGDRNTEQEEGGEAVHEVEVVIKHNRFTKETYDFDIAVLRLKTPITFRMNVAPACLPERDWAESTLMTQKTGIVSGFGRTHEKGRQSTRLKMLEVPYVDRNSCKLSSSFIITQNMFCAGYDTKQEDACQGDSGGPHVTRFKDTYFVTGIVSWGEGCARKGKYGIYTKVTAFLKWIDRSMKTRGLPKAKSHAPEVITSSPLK

Ki [1]	Ki [2]	Ki [3]	Ki [4]	Ki [5]	Ki [6]	Ki [7]	Ki [8]	Compound
1940 nM	970 nM	34 nM						COc1ccc2ccc(S(=O)(=O)N(Cc3cccs3)[C@H]3CCN(Cc4cccc(C(=N)N)c4)C3=O)cc2c1
80 nM	630 nM	340 nM						N=C(N)c1cccc(CNC(=O)CNS(=O)(=O)c2ccc3ccccc3c2)c1
1940 nM	1160 nM	31 nM						COc1ccc2ccc(S(=O)(=O)N(Cc3ccccn3)[C@H]3CCN(Cc4cccc(C(=N)N)c4)C3=O)cc2c1
> 2900 nM	> 4000 nM	500 nM						N=C(N)c1cccc(CN2CC[C@H](NS(=O)(=O)c3ccc4ccc(O)cc4c3)C2=O)c1
500 nM	1300 nM	11 nM						COc1ccc2ccc(S(=O)(=O)N[C@H]3CCN(Cc4csc(C(=N)N)c4)C3=O)cc2c1
1600 nM	1600 nM	370 nM						CCc1ccc2ccc(S(=O)(=O)N[C@H]3CCN(Cc4cccc(C(=N)N)c4)C3=O)cc2c1
> 2900 nM	> 4000 nM	1300 nM						N=C(N)c1cccc(CN2CCC[C@H](NS(=O)(=O)c3ccc4ccccc4c3)C2=O)c1
2900 nM	> 4000 nM	900 nM						N=C(N)c1cccc(Cn2cc(CCc3ccc4ccccc4c3)c3ccccc32)c1
> 2900 nM	> 4000 nM	380 nM						N=C(N)c1cccc(CN2CC[C@H](NS(=O)(=O)c3ccc(Oc4ccccc4)cc3)C2=O)c1
1080 nM	360 nM	19 nM						COc1ccc2ccc(S(=O)(=O)N(Cc3ccsc3)[C@H]3CCN(Cc4cccc(C(=N)N)c4)C3=O)cc2c1
> 2900 nM	2500 nM	100 nM						COc1cccc(-c2ccc(S(=O)(=O)N[C@H]3CCN(Cc4cccc(C(=N)N)c4)C3=O)cc2)c1
1390 nM	1080 nM	21 nM						COc1ccc2ccc(S(=O)(=O)N(Cc3cc[nH]n3)[C@H]3CCN(Cc4cccc(C(=N)N)c4)C3=O)cc2c1
> 2900 nM	> 4000 nM	120 nM						Cc1cccc(-c2ccc(S(=O)(=O)N[C@H]3CCN(Cc4cccc(C(=N)N)c4)C3=O)cc2)c1
> 2900 nM	> 4000 nM	9800 nM						N=C(N)c1cccc(CN2C[C@@H](NS(=O)(=O)c3ccc4ccccc4c3)CC2=O)c1
> 2900 nM	> 4000 nM	180 nM						COc1ccc2ccc(S(=O)(=O)N[C@H]3CCN(Cc4coc(C(=N)N)c4)C3=O)cc2c1
> 2900 nM	> 4000 nM	9900 nM						N=C(N)c1cccc(CN2C[C@H](NS(=O)(=O)c3ccc4ccccc4c3)C2=O)c1
> 2900 nM	> 4000 nM	7000 nM						N=C(N)c1cccc(CN2CCCC[C@H](NS(=O)(=O)c3ccc4ccccc4c3)C2=O)c1
> 2900 nM	> 4000 nM	120 nM						COc1ccc2ccc(S(=O)(=O)N(CC(=O)O)[C@H]3CCN(Cc4cccc(C(=N)N)c4)C3=O)cc2c1
1400 nM	880 nM	43 nM						CCN([C@H]1CCN(Cc2cccc(C(=N)N)c2)C1=O)S(=O)(=O)c1ccc2ccc(OC)cc2c1
2000 nM	1500 nM	56 nM						COc1ccc2ccc(S(=O)(=O)N(CCC(N)=O)[C@H]3CCN(Cc4cccc(C(=N)N)c4)C3=O)cc2c1
> 2900 nM	> 4000 nM	> 10000 nM						N=C(N)c1cccc(CN2CC[C@H](NS(=O)(=O)c3ccc4ccccc4c3)C2)c1

Ki [1]	Ki [2]	Ki [3]	Ki [4]	Ki [5]	Ki [6]	Ki [7]	Ki [8]	Compound
> 2900 nM	> 4000 nM	1100 nM						N=C(N)c1cccc(CN2CC[C@H](NS(=O)(=O)c3ccc(Cc4ccccc4)cc3)C2=O)c1
			4700 nM	1200 nM	> 10000 nM			COc1ccc2ccc(S(=O)(=O)N[C@H]3CCN(Cc4cccc(C(=N)N)c4)C3=O)cc2c1
> 2900 nM	> 4000 nM	750 nM						N=C(N)c1cccc(CN2CC[C@H](NS(=O)(=O)c3cccc4ccccc34)C2=O)c1
> 2900 nM	1500 nM	70 nM						N=C(N)c1cccc(CN2CC[C@H](NS(=O)(=O)c3ccc4cc(Cl)ccc4c3)C2=O)c1
1500 nM	> 4000 nM	250 nM						CNc1ccc2ccc(S(=O)(=O)N[C@H]3CCN(Cc4cccc(C(=N)N)c4)C3=O)cc2c1
940 nM	2400 nM	83 nM						COc1ccc2ccc(S(=O)(=O)N[C@H]3CCN(Cc4cc(C(=N)N)cs4)C3=O)cc2c1
530 nM			4400 nM	2400 nM	8600 nM	1000 nM		COc1ccc2ccc(S(=O)(=O)N(C)[C@H]3CCN(Cc4csc(C(=N)N)c4)C3=O)cc2c1
2000 nM	1200 nM	78 nM						N=C(N)c1cccc(CN2CC[C@H](NS(=O)(=O)c3ccc4ccc(Cl)cc4c3)C2=O)c1
> 2900 nM	> 4000 nM	190 nM						COc1ccccc1-c1ccc(S(=O)(=O)N[C@H]2CCN(Cc3cccc(C(=N)N)c3)C2=O)cc1
1100 nM	1340 nM	100 nM						Cc1ccc2ccc(S(=O)(=O)N[C@H]3CCN(Cc4cccc(C(=N)N)c4)C3=O)cc2c1
2840 nM	2040 nM	110 nM						COc1ccc2ccc(S(=O)(=O)N[C@H]3CCN(Cc4ccnc(C(=N)N)c4)C3=O)cc2c1
2300 nM	> 4000 nM	970 nM						COc1ccc2ccc(S(=O)(=O)N[C@H]3CCN(Cc4ccc(C(=N)N)cc4)C3=O)cc2c1
> 2900 nM	> 4000 nM	440 nM						N=C(N)c1cccc(CN2CC[C@H](NS(=O)(=O)c3cccc(-c4ccccc4)c3)C2=O)c1
1800 nM	440 nM	41 nM						COc1ccc2ccc(S(=O)(=O)N(Cc3ccccc3)[C@H]3CCN(Cc4cccc(C(=N)N)c4)C3=O)cc2c1
> 2900 nM	1900 nM	280 nM						CCOc1ccc2ccc(S(=O)(=O)N[C@H]3CCN(Cc4cccc(C(=N)N)c4)C3=O)cc2c1
1000 nM	1440 nM	25 nM						COc1ccc2ccc(S(=O)(=O)N(CC(N)=O)[C@H]3CCN(Cc4cccc(C(=N)N)c4)C3=O)cc2c1
> 2900 nM	900 nM	1000 nM						COc1ccc2cc(S(=O)(=O)N[C@H]3CCN(Cc4cccc(C(=N)N)c4)C3=O)ccc2c1
		220 nM						COc1ccc2ccc(S(=O)(=O)N[C@H]3CCN(Cc4ccc(C(=N)N)s4)C3=O)cc2c1
> 2900 nM	> 4000 nM	570 nM						COc1ccc2ccc(S(=O)(=O)N[C@H]3CCN(Cc4ccc(C(=N)N)o4)C3=O)cc2c1
1300 nM	2600 nM	120 nM						N=C(N)c1cccc(CN2CC[C@H](NS(=O)(=O)c3ccc4ccc(N)cc4c3)C2=O)c1
2900 nM	> 4000 nM		4700 nM		> 10000 nM		7000 nM	N=C(N)c1cccc(CN2CC[C@H](NS(=O)(=O)c3ccc4ccccc4c3)C2=O)c1

From ChEMBL document CHEMBL1132151, “Design and structure-activity relationships of potent and selective inhibitors of blood coagulation factor Xa” (J Med Chem, 1999)
